The test system of one experiment is AsojAgdL. Briefly: glucose release. It is filed as biochemical, Aspergillus sojae. Particulars: 20 mM MES pH 6.0, 40 °C, 60 min. The essentials: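 Recombinant enzyme expressed in A. nidulans, purified by His-Trap affinity then Superdex 200 gel filtration. Incubated with substrates at various concentrations for 60 min at 40 °C. Stopped with 10 % oxalic acid and 10 min boiling. Released glucose quantified by glucose assay kit. Km from nonlinear-regression Michaelis–Menten fit of initial velocities over the low-concentration range only.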

For the next experiment, the target named is T1, AnigAgdA (Aspergillus niger, UniProt P56526).
T1 sequence (P56526 26-985): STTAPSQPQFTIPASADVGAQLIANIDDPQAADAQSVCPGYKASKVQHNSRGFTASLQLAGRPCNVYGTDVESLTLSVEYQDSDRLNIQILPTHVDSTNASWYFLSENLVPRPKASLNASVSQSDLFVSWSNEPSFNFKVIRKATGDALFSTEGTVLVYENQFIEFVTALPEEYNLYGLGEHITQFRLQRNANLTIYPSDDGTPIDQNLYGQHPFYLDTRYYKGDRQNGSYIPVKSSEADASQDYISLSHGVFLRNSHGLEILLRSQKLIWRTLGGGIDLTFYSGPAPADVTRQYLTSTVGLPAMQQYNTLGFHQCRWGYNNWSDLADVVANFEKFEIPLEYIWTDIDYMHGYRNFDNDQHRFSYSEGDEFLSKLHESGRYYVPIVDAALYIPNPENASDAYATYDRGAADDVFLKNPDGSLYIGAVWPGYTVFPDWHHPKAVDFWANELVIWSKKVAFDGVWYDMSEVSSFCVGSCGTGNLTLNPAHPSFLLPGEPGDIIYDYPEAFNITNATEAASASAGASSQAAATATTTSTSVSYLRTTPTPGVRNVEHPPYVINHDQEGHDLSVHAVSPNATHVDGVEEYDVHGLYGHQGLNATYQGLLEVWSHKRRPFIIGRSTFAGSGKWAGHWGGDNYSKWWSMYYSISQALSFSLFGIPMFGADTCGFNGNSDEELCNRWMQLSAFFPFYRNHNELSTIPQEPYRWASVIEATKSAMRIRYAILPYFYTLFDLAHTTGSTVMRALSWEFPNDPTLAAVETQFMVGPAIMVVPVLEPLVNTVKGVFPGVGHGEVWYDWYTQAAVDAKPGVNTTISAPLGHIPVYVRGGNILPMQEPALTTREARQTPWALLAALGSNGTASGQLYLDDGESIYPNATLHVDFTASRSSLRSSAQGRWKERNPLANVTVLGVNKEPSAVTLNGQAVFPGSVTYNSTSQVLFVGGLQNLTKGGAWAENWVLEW
As to the kind of experiment: glucose release, fit of v = Vmax[S]/. In kind it is biochemical. Particulars: 20 mM acetate pH 4.0, 40 °C, 60 min; substrate inhibition.

Setting [1] is: low substrate range only (substrate inhibition).

Take `OC[C@H]1O[C@H](OC[C@H]2O[C@H](OC[C@H]3O[C@H](OC[C@H]4O[C@H](OC[C@H]5O[C@H](OC[C@H]6OC(O)[C@H](O)[C@@H](O)[C@@H]6O)[C@H](O)[C@@H](O)[C@@H]5O)[C@H](O)[C@@H](O)[C@@H]4O)[C@H](O)[C@@H](O)[C@@H]3O)[C@H](O)[C@@H](O)[C@@H]2O)[C@H](O)[C@@H](O)[C@@H]1O` (stereo partly shown) [Isomaltohexaose]: the Michaelis-Menten constant (Km) in the experiment on AsojAgdL is 1100 ± 200 µM.
With `OC[C@H]1O[C@H](OC[C@H]2O[C@H](OC[C@H]3O[C@H](OC[C@H]4O[C@H](OC[C@H]5OC(O)[C@H](O)[C@@H](O)[C@@H]5O)[C@H](O)[C@@H](O)[C@@H]4O)[C@H](O)[C@@H](O)[C@@H]3O)[C@H](O)[C@@H](O)[C@@H]2O)[C@H](O)[C@@H](O)[C@@H]1O` (stereo partly shown) [Isomaltopentaose], the Km in the experiment with AsojAgdL amounted to 900 ± 100 µM.
The same measure, in the same setting: as for `OC[C@H]1O[C@H](OC[C@H]2OC(O)[C@H](O)[C@@H](O)[C@@H]2O)[C@H](O)[C@@H](O)[C@@H]1O` (stereo partly shown) [Isomaltose], the figure is 2000 ± 300 µM; as for `OC[C@H]1O[C@H](OC[C@H]2O[C@H](OC[C@H]3O[C@H](OC[C@H]4OC(O)[C@H](O)[C@@H](O)[C@@H]4O)[C@H](O)[C@@H](O)[C@@H]3O)[C@H](O)[C@@H](O)[C@@H]2O)[C@H](O)[C@@H](O)[C@@H]1O` (stereo partly shown) [Isomaltotetraose], 2400 ± 800 µM; as for `OC[C@H]1O[C@H](OC[C@H]2O[C@H](OC[C@H]3OC(O)[C@H](O)[C@@H](O)[C@@H]3O)[C@H](O)[C@@H](O)[C@@H]2O)[C@H](O)[C@@H](O)[C@@H]1O` (stereo partly shown) [Isomaltotriose], 500 ± 100 µM.
Regarding `OC[C@H]1O[C@H](O[C@H]2C(O)O[C@H](CO)[C@@H](O)[C@@H]2O)[C@H](O)[C@@H](O)[C@@H]1O` (stereo partly shown) [Kojibiose], the Km in the experiment with AsojAgdL was 2100 ± 300 µM.
With `OC[C@H]1O[C@H](O[C@H]2[C@H](O)[C@@H](O)[C@@H](O[C@H]3[C@H](O)[C@@H](O)[C@@H](O[C@H]4[C@H](O)[C@@H](O)[C@@H](O[C@H]5[C@H](O)[C@@H](O)[C@@H](O[C@H]6[C@H](O)[C@@H](O)C(O)O[C@@H]6CO)O[C@@H]5CO)O[C@@H]4CO)O[C@@H]3CO)O[C@@H]2CO)[C@H](O)[C@@H](O)[C@@H]1O` (stereo partly shown) [Maltohexaose], the Km with AsojAgdL (setting [1]) is 900 ± 100 µM. The same compound gave a Ki on AnigAgdA of 30.8 ± 7.0 mM.
In the case of `OC[C@H]1O[C@H](O[C@H]2[C@H](O)[C@@H](O)[C@@H](O[C@H]3[C@H](O)[C@@H](O)[C@@H](O[C@H]4[C@H](O)[C@@H](O)[C@@H](O[C@H]5[C@H](O)[C@@H](O)C(O)O[C@@H]5CO)O[C@@H]4CO)O[C@@H]3CO)O[C@@H]2CO)[C@H](O)[C@@H](O)[C@@H]1O` (stereo partly shown) [Maltopentaose], in the experiment on AsojAgdL (setting [1]), the Michaelis constant (Km) turned out to be 900 ± 100 µM. At AnigAgdA, this compound showed a Ki of 19.6 ± 2.2 mM.
As to `OC[C@H]1O[C@H](O[C@H]2[C@H](O)[C@@H](O)C(O)O[C@@H]2CO)[C@H](O)[C@@H](O)[C@@H]1O` (stereo partly shown) [Maltose], the Michaelis-Menten constant (Km) in the experiment with AsojAgdL turned out to be 2200 ± 300 µM. Moreover, the Ki on AnigAgdA was 12.0 ± 3.6 mM.
Turning to `OC[C@H]1O[C@H](O[C@H]2[C@H](O)[C@@H](O)[C@@H](O[C@H]3[C@H](O)[C@@H](O)[C@@H](O[C@H]4[C@H](O)[C@@H](O)C(O)O[C@@H]4CO)O[C@@H]3CO)O[C@@H]2CO)[C@H](O)[C@@H](O)[C@@H]1O` (stereo partly shown) [Maltotetraose], in the experiment with AsojAgdL (setting [1]), the Michaelis-Menten constant (Km) was found to be 1600 ± 100 µM.
On to `OC[C@H]1O[C@H](O[C@H]2[C@H](O)[C@@H](O)[C@@H](O[C@H]3[C@H](O)[C@@H](O)C(O)O[C@@H]3CO)O[C@@H]2CO)[C@H](O)[C@@H](O)[C@@H]1O` (stereo partly shown) [Maltotriose], for which the Km with AsojAgdL (setting [1]) turned out to be 2000 µM. On AnigAgdA, this compound returned a Ki of 3.8 ± 0.7 mM.
`OC[C@H]1O[C@H](O[C@H]2[C@H](O)[C@@H](CO)OC(O)[C@@H]2O)[C@H](O)[C@@H](O)[C@@H]1O` (stereo partly shown) [Nigerose]: in the experiment on AsojAgdL, the Km is 2500 ± 400 µM.

For the origin of these results see publication PMC8114154 (Journal of Applied Glycoscience, 2019).
